Measurements as given in ChEMBL document CHEMBL2429732, “Aminopyrazole-Phenylalanine Based GPR142 Agonists: Discovery of Tool Compound and in Vivo Efficacy Studies” (ACS Med Chem Lett, 2013).
Active and inactive are the calls of the source. The calls are words filed in the database; no cut-off is given here.

Assays:
[1] = Oral bioavailability in cynomolgus monkey at 10 mg/kg; type: ADME, organism-based, Macaca fascicularis; details: in vivo
How it was run: (§1)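 Oral dosing used the ethyl ester prodrug. All pharmacokinetic calculations were based on the parent free acid in plasma.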

[2] = Cmax in rat at 2 mg/kg, sc; type: ADME, organism-based; parameters: dose 2 mg/kg, route subcutaneous; details: in vivo
[3] = target: Cytochrome P450 3A4 (Homo sapiens, UniProt P08684); experiment: Inhibition of CYP3A4 (unknown origin); type: ADME
Chain of Cytochrome P450 3A4 (P08684 whole entry): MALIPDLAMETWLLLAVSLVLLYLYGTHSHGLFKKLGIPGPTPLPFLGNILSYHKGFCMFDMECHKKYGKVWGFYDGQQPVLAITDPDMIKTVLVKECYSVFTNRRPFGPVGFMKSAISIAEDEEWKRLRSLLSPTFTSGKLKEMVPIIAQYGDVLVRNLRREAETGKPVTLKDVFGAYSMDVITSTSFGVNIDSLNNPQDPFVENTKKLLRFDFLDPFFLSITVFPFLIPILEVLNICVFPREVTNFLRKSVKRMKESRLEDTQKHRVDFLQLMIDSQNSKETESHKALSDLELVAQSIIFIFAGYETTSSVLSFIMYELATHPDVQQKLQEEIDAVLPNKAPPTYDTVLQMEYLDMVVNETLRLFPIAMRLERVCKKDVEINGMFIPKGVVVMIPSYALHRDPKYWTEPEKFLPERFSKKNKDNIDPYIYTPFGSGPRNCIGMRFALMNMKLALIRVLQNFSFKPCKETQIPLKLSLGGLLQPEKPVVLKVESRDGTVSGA

[4] = target: Voltage-gated inwardly rectifying potassium channel KCNH2 (Homo sapiens, UniProt Q12809); experiment: Inhibition of human ERG by patch clamp assay
Chain of Voltage-gated inwardly rectifying potassium channel KCNH2 (Q12809 whole entry): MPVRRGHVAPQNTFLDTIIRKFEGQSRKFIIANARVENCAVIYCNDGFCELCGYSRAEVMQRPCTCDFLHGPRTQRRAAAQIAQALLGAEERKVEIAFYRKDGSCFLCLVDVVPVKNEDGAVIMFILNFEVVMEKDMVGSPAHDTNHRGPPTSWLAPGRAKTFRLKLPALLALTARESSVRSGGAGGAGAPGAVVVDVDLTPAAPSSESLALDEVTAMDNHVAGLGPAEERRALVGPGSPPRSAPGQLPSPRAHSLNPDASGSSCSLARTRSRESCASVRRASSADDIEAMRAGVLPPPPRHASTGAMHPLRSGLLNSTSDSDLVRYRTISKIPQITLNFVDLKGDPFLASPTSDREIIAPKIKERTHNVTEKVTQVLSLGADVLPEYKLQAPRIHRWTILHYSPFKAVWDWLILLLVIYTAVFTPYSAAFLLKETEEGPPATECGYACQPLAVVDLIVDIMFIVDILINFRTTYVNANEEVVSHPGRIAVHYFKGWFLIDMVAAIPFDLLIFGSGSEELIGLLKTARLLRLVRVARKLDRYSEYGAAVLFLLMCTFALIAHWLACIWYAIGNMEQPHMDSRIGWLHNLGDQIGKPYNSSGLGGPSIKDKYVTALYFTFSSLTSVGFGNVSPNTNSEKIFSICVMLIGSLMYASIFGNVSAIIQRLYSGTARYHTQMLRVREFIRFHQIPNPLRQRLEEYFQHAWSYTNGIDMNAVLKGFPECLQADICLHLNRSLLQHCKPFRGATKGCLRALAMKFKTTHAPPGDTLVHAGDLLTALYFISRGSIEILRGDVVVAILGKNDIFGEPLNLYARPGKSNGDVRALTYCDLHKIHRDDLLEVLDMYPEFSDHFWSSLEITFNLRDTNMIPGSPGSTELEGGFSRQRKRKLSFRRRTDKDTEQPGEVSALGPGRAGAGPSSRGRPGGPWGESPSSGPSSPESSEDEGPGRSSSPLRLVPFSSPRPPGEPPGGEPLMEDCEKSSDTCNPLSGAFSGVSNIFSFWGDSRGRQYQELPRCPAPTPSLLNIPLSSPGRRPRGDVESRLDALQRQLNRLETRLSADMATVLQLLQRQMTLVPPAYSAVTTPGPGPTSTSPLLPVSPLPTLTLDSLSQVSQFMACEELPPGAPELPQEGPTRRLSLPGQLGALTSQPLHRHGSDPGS

[5] = Volume of distribution at steady state in rat at 0.5 mg/kg, iv; type: ADME, organism-based; parameters: dose 0.5 mg/kg, route intravenous; details: in vivo, read-out: Vdss
[6] = test system: Mus musculus; experiment: Antidiabetic activity in wild type mouse assessed as reduction of plasma glucose AUC at 10 mg/kg, sc administered 15 mins before glucose challenge measured up to 90 mins; parameters: scale not given: the % may be the effect or the level left; details: route subcutaneous
[7] = Half life in rat at 0.5 mg/kg, iv; type: ADME, organism-based; parameters: dose 0.5 mg/kg, route intravenous; details: in vivo
[8] = target: T1, Probable G-protein coupled receptor 142 (Mus musculus, UniProt Q7TQN9); experiment: Agonist activity at mouse GPR142
T1 sequence (Q7TQN9 whole entry): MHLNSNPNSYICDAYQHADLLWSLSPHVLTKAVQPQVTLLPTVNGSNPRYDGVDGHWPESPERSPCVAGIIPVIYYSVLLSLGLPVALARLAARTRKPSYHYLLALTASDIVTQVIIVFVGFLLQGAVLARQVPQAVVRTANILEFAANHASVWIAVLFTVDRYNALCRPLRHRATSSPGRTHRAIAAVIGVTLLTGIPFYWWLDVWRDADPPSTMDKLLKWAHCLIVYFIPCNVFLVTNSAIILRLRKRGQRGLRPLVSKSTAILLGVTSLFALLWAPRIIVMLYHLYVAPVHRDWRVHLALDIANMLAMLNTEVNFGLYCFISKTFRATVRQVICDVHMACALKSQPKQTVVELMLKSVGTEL
How it was run: (§2)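 HEK293 cells, plated at 25 000/well, were transiently transfected with 100 ng receptor plasmid per well. They were labelled overnight with 1.0 μCi/mL tritiated inositol in inositol-free DMEM/10% dialyzed FCS. Cells were then exposed to graded compound levels in HBSS/0.01% BSA with 10 mM LiCl for 1 h at 37 °C. Cells were lysed in cold 20 mM formic acid (5 h, 4 °C), and IP was captured on yttrium silicate SPA beads and read by scintillation counting. EC50 is the mean of three runs.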

[9] = Fraction unbound in cynomolgus monkey plasma; type: ADME, cell-free, Macaca fascicularis
[10] = Bioavailability in rat at 2 mg/kg, sc; type: ADME, organism-based; details: in vivo
[11] = Tmax in cynomolgus monkey at 10 mg/kg, po; type: ADME, organism-based, Macaca fascicularis; parameters: dose 10 mg/kg, route oral; details: in vivo; how it was run: as §1
[12] = target: T2, Probable G-protein coupled receptor 142 (Mus musculus) (UniProt Q7TQN9); experiment: Agonist activity at mouse GPR142 relative to tryptophan
T2 sequence (whole entry): T1 sequence (Q7TQN9 whole entry)
How it was run: (§3)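 Inositol phosphate accumulation in HEK293 cells transfected with mouse or cynomolgus monkey receptor plasmid, tritiated inositol labelling, compounds in HBSS/0.01% BSA plus 10 mM LiCl, 37 °C for 1 h, SPA scintillation read-out; maximal efficacy expressed relative to tryptophan response.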

[13] = species: Macaca fascicularis; experiment: Agonist activity at cynomolgus monkey GPR142 relative to tryptophan; how it was run: as §3
[14] = Tmax in rat at 2 mg/kg, po; type: ADME, organism-based; parameters: dose 2 mg/kg, route oral; details: in vivo; how it was run: as §1
[15] = target: T3, Nuclear receptor subfamily 1 group I member 2 (Homo sapiens, UniProt O75469); experiment: Induction of human PXR activity
T3 sequence (O75469 whole entry): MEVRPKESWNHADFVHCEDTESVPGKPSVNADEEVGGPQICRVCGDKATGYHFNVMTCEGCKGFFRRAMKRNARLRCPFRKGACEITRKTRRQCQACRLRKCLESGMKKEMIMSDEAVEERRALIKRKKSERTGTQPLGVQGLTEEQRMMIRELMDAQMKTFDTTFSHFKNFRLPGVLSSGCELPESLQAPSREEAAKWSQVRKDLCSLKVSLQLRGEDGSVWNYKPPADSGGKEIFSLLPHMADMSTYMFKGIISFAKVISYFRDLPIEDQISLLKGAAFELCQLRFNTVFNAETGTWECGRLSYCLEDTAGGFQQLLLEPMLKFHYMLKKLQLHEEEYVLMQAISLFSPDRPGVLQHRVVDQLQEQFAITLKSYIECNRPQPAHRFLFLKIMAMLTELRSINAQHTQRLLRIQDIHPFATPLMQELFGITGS

[16] = Metabolic stability in rat liver microsomes assessed as compound remaining at 1 uM after 30 mins; type: ADME, Microsome; details: read-out: Stability
[17] = Metabolic stability in human liver microsomes assessed as compound remaining at 1 uM after 30 mins; type: ADME, Microsome; details: read-out: Stability
How it was run: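 Compound at 1.0 μM was incubated for 30 min in human liver microsomes; percentage of intact compound remaining was determined.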

[18] = target: T4, Probable G-protein coupled receptor 142 (Homo sapiens, UniProt Q7Z601); experiment: Agonist activity at human GPR142 expressed in HEK293 cells assessed as inositol phosphate accumulation using [3H]-inositol after 1 hr by scintillation counting; type: functional, cell-based
T4 sequence (Q7Z601 whole entry): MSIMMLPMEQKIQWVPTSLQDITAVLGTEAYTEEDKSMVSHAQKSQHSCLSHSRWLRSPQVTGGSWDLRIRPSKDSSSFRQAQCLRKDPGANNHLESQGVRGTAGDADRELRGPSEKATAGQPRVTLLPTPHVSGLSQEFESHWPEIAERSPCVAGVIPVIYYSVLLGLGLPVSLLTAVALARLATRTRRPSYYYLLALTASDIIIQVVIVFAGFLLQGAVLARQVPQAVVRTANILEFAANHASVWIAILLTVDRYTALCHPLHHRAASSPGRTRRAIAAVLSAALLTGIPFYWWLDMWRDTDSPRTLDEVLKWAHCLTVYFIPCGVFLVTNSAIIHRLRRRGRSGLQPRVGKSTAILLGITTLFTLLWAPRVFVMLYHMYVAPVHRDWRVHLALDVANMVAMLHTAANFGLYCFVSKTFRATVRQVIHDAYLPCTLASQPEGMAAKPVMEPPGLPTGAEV

[19] = target: Cytochrome P450 2D6 (Homo sapiens, UniProt P10635); experiment: Inhibition of CYP2D6 (unknown origin); type: ADME
Chain of Cytochrome P450 2D6 (P10635 whole entry): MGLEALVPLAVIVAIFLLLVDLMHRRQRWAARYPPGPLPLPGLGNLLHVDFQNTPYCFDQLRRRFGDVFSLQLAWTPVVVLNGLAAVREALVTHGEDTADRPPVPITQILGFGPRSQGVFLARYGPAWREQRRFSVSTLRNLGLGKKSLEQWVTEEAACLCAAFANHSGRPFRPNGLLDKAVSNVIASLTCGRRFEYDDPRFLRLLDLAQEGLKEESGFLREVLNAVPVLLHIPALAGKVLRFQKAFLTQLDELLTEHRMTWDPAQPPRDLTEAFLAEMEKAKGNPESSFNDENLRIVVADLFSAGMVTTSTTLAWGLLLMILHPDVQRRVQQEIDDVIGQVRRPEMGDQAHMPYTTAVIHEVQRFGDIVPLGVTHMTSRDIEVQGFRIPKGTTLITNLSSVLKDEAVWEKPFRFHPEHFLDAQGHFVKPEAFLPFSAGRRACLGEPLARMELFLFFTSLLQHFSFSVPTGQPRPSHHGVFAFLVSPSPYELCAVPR

[20] = Clearance in rat at 0.5 mg/kg, iv; type: ADME, organism-based; parameters: dose 0.5 mg/kg, route intravenous; details: in vivo
[21] = Bioavailability in cynomolgus monkey at 2 mg/kg, sc; type: ADME, organism-based, Macaca fascicularis; details: in vivo
[22] = Agonist activity at cynomolgus monkey GPR142; parameters: species or system Macaca fascicularis; how it was run: as §2
[23] = Tmax in rat at 2 mg/kg, sc; type: ADME, organism-based; parameters: dose 2 mg/kg, route subcutaneous; details: in vivo
[24] = Fraction unbound in human plasma; type: ADME, cell-free
[25] = Volume of distribution at steady state in cynomolgus monkey at 0.5 mg/kg, iv; type: ADME, organism-based, Macaca fascicularis; parameters: dose 0.5 mg/kg, route intravenous; details: in vivo, read-out: Vdss
[26] = Oral bioavailability in rat at 2 mg/kg; type: ADME, organism-based; details: in vivo; how it was run: as §1
[27] = species: Mus musculus; experiment: Induction of insulin secretion in GPR142-deficient mouse islets at 3 to 10 uM by ELISA in presence of glucose; type: functional
How it was run: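 Islets isolated from wild-type and GPR142 knockout mice were incubated with test agent at 3.0 and 10.0 μM in the presence of 16.7 mM glucose, and insulin secretion was measured.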

[28] = Tmax in cynomolgus monkey at 2 mg/kg, sc; type: ADME, organism-based, Macaca fascicularis; parameters: dose 2 mg/kg, route subcutaneous; details: in vivo
[29] = Cmax in cynomolgus monkey at 2 mg/kg, sc; type: ADME, organism-based, Macaca fascicularis; parameters: dose 2 mg/kg, route subcutaneous; details: in vivo
[30] = Permeability across human Caco2 cells; type: ADME, cell-based; details: Caco-2, read-out: permeability
[31] = Fraction unbound in rat plasma; type: ADME, cell-free
[32] = test system: Mus musculus; experiment: Antidiabetic activity in mouse bearing human islets assessed as reduction of plasma glucose AUC at 10 mg/kg, sc administered 15 mins before glucose challenge measured up to 90 mins; parameters: scale not given: the % may be the effect or the level left; details: route subcutaneous
[33] = Cmax in rat at 2 mg/kg, po; type: ADME, organism-based; parameters: dose 2 mg/kg, route oral; details: in vivo; how it was run: as §1
[34] = Clearance in cynomolgus monkey at 0.5 mg/kg, iv; type: ADME, organism-based, Macaca fascicularis; parameters: dose 0.5 mg/kg, route intravenous; details: in vivo
[35] = Half life in cynomolgus monkey at 0.5 mg/kg, iv; type: ADME, organism-based, Macaca fascicularis; parameters: dose 0.5 mg/kg, route intravenous; details: in vivo
[36] = Cmax in cynomolgus monkey at 10 mg/kg, po; type: ADME, organism-based, Macaca fascicularis; parameters: dose 10 mg/kg, route oral; details: in vivo; how it was run: as §1
[37] = target: T2, Probable G-protein coupled receptor 142 (Mus musculus); experiment: Ex vivo agonist activity at GPR142 in wild type mouse islets assessed as stimulation of insulin secretion at 3 to 10 uM by ELISA in presence of glucose
How it was run: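 Islets from wild-type and GPR142 knockout mice incubated with compound at 3.0 and 10.0 μM in presence of 16.7 mM glucose; insulin secretion measured.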

In the case of `Cn1nc(-c2ccncc2)cc1NC(=O)[C@H](Cc1ccccc1)NCC(=O)O`, the bioavailability [1] is reported as 6%, the Cmax [2] is reported as 7.5 µM and the IC50 [3] is reported as > 30000 nM. The IC50 [4] was > 30000 nM, the Vd [5] was 0.29 L/kg and the Activity [6] was -25%. The half-life [7] was 4.1 h, the EC50 [8] was 31 nM and the fraction unbound [9] was 0.1. It also gave a bioavailability [10] of 81%, a Tmax [11] of 4 h and an Emax [12] of 73%. The Emax [13] was 79%, the Tmax [14] was 0.83 h and the Activity [15] was “Not Active”. The remaining at 0.5 h, 1 µM [16] was > 90%, the remaining at 0.5 h, 1 µM [17] was > 90% and the EC50 [18] was 52 nM. For the same molecule, the IC50 [19] was > 30000 nM, the clearance [20] was 2.5 mL/min/kg and the bioavailability [21] was 100%. It also gave an EC50 [22] of 79 nM, a Tmax [23] of 0.38 h and a fraction unbound [24] of 0.16. The Vd [25] was 0.33 L/kg, the bioavailability [26] was 3% and the Activity [27] was “inactive”. The Tmax [28] was 0.5 h, the Cmax [29] was 6.3 µM and the Papp [30] was 0.9 ×10⁻⁶ cm/s. For the same molecule, the fraction unbound [31] was 0.01, the Activity [32] was -28% and the Cmax [33] was 0.17 µM. For the same molecule, the clearance [34] was 7.33 mL/min/kg, the half-life [35] was 2.3 h and the Cmax [36] was 0.4 µM. For the same molecule, the Activity [37] was “Active”.
